In experiment [1] the target is T1, hTRPML1-nLuc (Homo sapiens, UniProt Q9GZU1). Kind of experiment: In-cell BRET competitive displacement of MRC087. The format is binding. A digest of the protocol:
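hTRPML1-nLuc HEK293T cells (2 × 10^5/100 μl, 48 h post-transfection) in Opti-MEM received tracer at 2.0 μM final and serially diluted test compound (final DMSO 1%). After 2 h incubation, nLuc substrate plus inhibitor was added and emissions read at 460/610 nm. BRET was normalised to probe-only and no-probe wells and fitted for EC50, then converted to KdA by Cheng–Prusoff using tracer Kd. n = 3–4/concentration, three independent experiments.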
Background: Bioluminescence resonance energy transfer reports proximity on the nanometre scale.

Experiment [2] has as its target T1, hTRPML1-nLuc. In words: In-cell BRET kinetics of competitive binding. Conditions: for koff: read-out: koff of unlabeled compound. The method in brief:
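hTRPML1-nLuc HEK293T cells in Opti-MEM were given nLuc substrate plus inhibitor, shaken 5 min and read for a 1-min baseline. The reader then injected tracer (2.0 μM final) premixed with one of two concentrations of unlabeled compound, or DMSO vehicle; 60 μM reference antagonist defined nonspecific binding. Specific BRET versus time was fitted to the Motulsky–Mahan competitive kinetics model with tracer kon/koff obtained separately. n = 6/concentration, single experiment.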

The target of experiment [3] is T2, GCaMP6f-hTRPML1 (Homo sapiens, UniProt Q9GZU1). Kind of experiment: GCaMP6f Ca2+ indicator channel assay. The format is cell-based. The method in brief:
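GCaMP6f-hTRPML1-transfected HEK293T cells were preincubated 10 min at RT with test compound. After a 1-min baseline (reads every 5 s), reference agonist was injected at 25 μM final and fluorescence recorded a further 6 min (ex 480 ± 25, em 549–562 nm; 0.5% DMSO). Compounds were diluted in nominally Ca2+-free HEPES-buffered solution. Baseline-normalised AUC was scaled to DMSO and agonist controls, and IC50 was derived by nonlinear fit. n = 6/concentration, two independent experiments.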

A further experiment deals with hTRPML1. Conditions: ref [11], [12], cited from earlier work.
The target in experiment [4] is T2, GCaMP6f-hTRPML1. Kind of experiment: GCaMP6f Ca2+ indicator channel activation assay. The format is cell-based. A digest of the protocol: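 HEK293T cells were transfected with GCaMP6f-hTRPML1 and seeded at 4 × 10^5 cells/100 μl in poly-D-lysine plates. After 24 h the medium was changed to phenol red-free DMEM, with a further 24 h growth. Plates were equilibrated 10 min at RT and 10 min at 25 °C, followed by a 1-min baseline read every 5 s. The 10× compound in Ca2+-free HEPES buffer was injected and reads continued 6 min (ex 480 ± 25, em 549–562 nm; final DMSO 0.5%). Baseline-normalised AUC was scaled to DMSO (0%) and reference agonist (100%), and EC50 was taken from a nonlinear fit. n = 6/concentration, three independent experiments.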

T1 sequence (Q9GZU1 whole entry): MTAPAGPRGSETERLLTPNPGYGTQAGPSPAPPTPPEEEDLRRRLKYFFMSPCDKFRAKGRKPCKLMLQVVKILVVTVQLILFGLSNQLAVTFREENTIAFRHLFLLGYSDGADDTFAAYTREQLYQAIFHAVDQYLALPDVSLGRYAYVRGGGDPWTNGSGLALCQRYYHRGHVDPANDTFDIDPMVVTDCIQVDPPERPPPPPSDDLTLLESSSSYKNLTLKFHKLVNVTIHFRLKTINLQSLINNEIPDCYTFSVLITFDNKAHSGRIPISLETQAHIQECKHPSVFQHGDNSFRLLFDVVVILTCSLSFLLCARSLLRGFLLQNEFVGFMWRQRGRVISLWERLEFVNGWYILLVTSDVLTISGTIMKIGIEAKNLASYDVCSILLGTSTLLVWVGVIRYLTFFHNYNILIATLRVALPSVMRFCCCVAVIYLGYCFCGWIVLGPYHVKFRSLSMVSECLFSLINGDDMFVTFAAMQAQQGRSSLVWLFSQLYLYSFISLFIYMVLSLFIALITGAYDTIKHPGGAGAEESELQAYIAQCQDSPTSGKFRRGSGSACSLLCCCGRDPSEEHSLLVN
T2 sequence (Q9GZU1 whole entry): as above

The Kd is the equilibrium constant for the complex coming apart. Lower therefore signals tighter binding. As usually defined, the koff is the first-order rate constant of dissociation. The kon is the rate constant with which the complex forms. The term IC50 denotes the midpoint of a concentration-inhibition curve. `COc1ccccc1N1CCN(c2ccccc2NS(=O)(=O)c2ccccc2)CC1` [compound 8, N-(2-(4-(2-methoxyphenyl)piperazin-1-yl)phenyl)benzenesulfonamide]: the Kd at hTRPML1-nLuc [1] was found to be 2.8 ± 1.2 µM. Further, on hTRPML1-nLuc [2], the Kd amounted to 1 µM, the residence time turned out to be 1.5 min and the koff is 0.0112 s⁻¹. Moreover, the kon on hTRPML1-nLuc [2] (read-out: kon of unlabeled compound) is 10700 M⁻¹ s⁻¹. Further, the IC50 against GCaMP6f-hTRPML1 [3] was 2.8 ± 0.2 µM. In the experiment with hTRPML1 (read-out: IC50 in previous studies), the IC50 is 1.8 µM.

Broadly, the EC50 is the midpoint of the concentration-response curve. Take `CC1CC(C)(C)N(C(=O)CN2C(=O)c3ccccc3C2=O)c2ccccc21` (stereo not shown) [compound 1, 2-(2-oxo-2-(2,2,4-trimethyl-3,4-dihydroquinolin-1(2H)-yl)ethyl)isoindoline-1,3-dione]: the affinity on hTRPML1-nLuc [1], expressed as Kd, was 19.8 ± 1.8 µM. In addition, on hTRPML1-nLuc [2], the dissociation constant (Kd) was determined as 37.3 µM, the residence time was 1.5 min and the koff was 0.0108 s⁻¹. This compound displayed an EC50 at GCaMP6f-hTRPML1 [4] of 13 ± 3.1 µM. The EC50 in the experiment with hTRPML1 (read-out: EC50 in previous studies) is 9.7 µM.

The values above are taken from PMC10267526 (The Journal of Biological Chemistry, 2023).
